Published values from different studies.
Protocols differ between the studies behind these lines.
Sample: plasma

Structure (SMILES) | host | route | dose | notes | endpoint | value
C[C@H]1Oc2cc(cnc2N)-c2c(nn(C)c2C#N)CN(C)C(=O)c2ccc(F)cc21 | male Sprague-Dawley rat | oral | 50 mg/kg | single dose | MRT(0-inf) | 25 h
C[C@H]1[C@@H](O)O[C@@H]2O[C@@]3(C)CC[C@H]4[C@H](C)CC[C@@H]1[C@@]24OO3 | male Sprague-Dawley rat | oral | 10 mg/kg |  | MRT(0-inf) | 2.97 h
Nc1ccn([C@@H]2O[C@H](CO)[C@@H](O)C2(F)F)c(=O)n1 | male Sprague-Dawley rat | intravenous | 5 mg/kg |  | MRT(0-inf) | 0.13 h
CCOc1c([C@H](C)n2nc(C)c3c(N)ncnc32)cc(Cl)c(F)c1[C@@H]1CNC(=O)C1 | male Sprague-Dawley rat | oral | 2 mg/kg | single dose | MRT(0-t) | 7.67 h
C=CC(=O)N1CCC[C@@H](n2nc(-c3ccc(Oc4ccccc4)cc3)c3c(N)ncnc32)C1 | male Wistar rat | oral | 40 mg/kg |  | MRT | 4.55 h
C[C@@]12C[C@@]3(O)O[C@@H](O1)[C@]1(COC(=O)c4ccccc4)[C@H]3C[C@@]12O[C@@H]1O[C@H](CO)[C@@H](O)[C@H](O)[C@H]1O | male Sprague-Dawley rat | oral | 80 mg/kg |  | MRT(0-t) | 5.13 h
CONC(=O)c1cccc2c1cc(C)n2-c1nc2c(c(NCc3ccccc3)n1)CCCN2 | male Sprague-Dawley rat | intravenous | 1 mg/kg | single dose | MRT | 3.6 h
C=CC(=O)N1CCC([C@@H]2CCNc3c(C(N)=O)c(-c4ccc(Oc5ccccc5)cc4)nn32)CC1 | Sprague-Dawley rat | oral | 16 mg/kg |  | MRT(0-t) | 3.81 h
COc1ccc(N(Cc2csc(-c3ccccc3)n2)C(=O)CCCCCC(=O)NO)cc1 | female Sprague-Dawley rat | intravenous | 5 mg/kg |  | MRT | 0.39 h
O=C1CCC(N2Cc3cc(C4CCN(Cc5ccccc5)CC4)ccc3C2=O)C(=O)N1 (centres unmarked) | male Sprague-Dawley rat | intravenous | 1 mg/kg |  | MRT(0-inf) | 4.13 h
CC[C@@H]([C@H](C)O)n1ncn(-c2ccc(N3CCN(c4ccc(OC[C@@H]5CO[C@@](Cn6cncn6)(c6ccc(F)cc6F)C5)cc4)CC3)cc2)c1=O | Sprague-Dawley rat | oral | 40 mg/kg |  | MRT(0-t) | 10.3 h
COc1cc(-c2cc(C(C)=O)n3ccccc23)c(OC)cc1Cn1ccnc1 | male Sprague-Dawley rat | oral | 5 mg/kg |  | MRT(0-t) | 1.73 h
COc1nc(-c2cccc(-c3ccccc3)c2C)ccc1CNCCNC(=O)CCCCCCCCCCC(=O)N1CCN(CCNC(=O)c2cc3c(=O)n4cccc(C)c4nc3n(CCc3cccs3)c2=N)CC1 | male Sprague-Dawley rat | intravenous | 2 mg/kg |  | MRT(0-t) | 4.8 h
Cn1c(=O)c2[nH]cnc2n(C)c1=O | male Sprague-Dawley rat | intravenous | 22.5 mg/kg |  | MRT(0-inf) | 3.69 h
